Results on 29 compounds are retold here after ChEMBL document CHEMBL1139885, “De novo parallel design, synthesis and evaluation of inhibitors against the reverse transcriptase of human immunodeficiency virus type-1 and drug-resistant variants” (J Med Chem, 2007).

Calls of active or inactive are those of the source. The calls are words filed in the database; no cut-off is given here.

For one data set, the system named is Human immunodeficiency virus 1. In words: Inhibition of DNA polymerase activity of reverse transcriptase pre-incubated with drug assessed as impairment of primer elongation by DNA polymerase primer-extension assay.
Conditions: not given
In outline:
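Primer extension: 5′-32P-labelled 15-mer primed on circular φX174am3 template (4 nM T/P). RT (1.6 nM) preincubated 30 min on ice, with inhibitor before T/P addition, or with T/P for 5 min before inhibitor. Buffer 6.6 mM Tris-HCl pH 8.0, 4 mM DTT, 6 mM MgCl2, 33 mM NaCl, BSA, 20 µM each dNTP. Run 30 min at 37 °C; products resolved on gel and viewed by autoradiography.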
Regarding `N#CCC(=O)Cc1cccc(I)c1`, the outcome was Active.
As for `Cc1ccnc2c1NC(=O)c1cccnc1N2C1CC1`, the outcome was Active.

The next data set has as its target T1, Human immunodeficiency virus type 1 reverse transcriptase (Human immunodeficiency virus 1, UniProt Q72547). In words: Inhibition of DNA polymerase activity of HIV1 reverse transcriptase.
Conditions: not given
The IC50 is the concentration that inhibits the measured activity by half. Lower therefore signals greater potency. With `N#CCC(=O)c1cccc(I)c1`, the IC50 is > 312 µM.
In turn, `NC(=O)c1sc(N)nc1-c1ccc(Cl)c(Br)c1` showed an IC50 of 118 µM.
Compound `NC(=O)c1sc(N)nc1-c1cccc(Cl)c1` gave an IC50 of 54.4 µM.
Still for that read-out and setting: the figure for `NC(=O)c1sc(N)nc1-c1cccc(C(=O)c2ccccc2)c1` is 44.1 µM; for `N#CCC(=O)c1ccc(Cl)c(Br)c1` it is > 312 µM.
Same read-out and setting: the figure for `NC(=O)c1[nH]cnc1-c1ccc(Cl)c(Br)c1` is 9.9 µM; for `NC(=O)c1[nH]cnc1-c1cccc(C(=O)c2ccccc2)c1` it is > 312 µM.
As to `NC(=O)CC(=O)c1cccc(-c2ccccc2)c1`, the IC50 is > 312 µM.
Compound `NC(=O)c1sc(N)nc1-c1ccccc1` showed an IC50 of 80.7 µM.
The same measure, in the same setting: the figure for `NC(=O)c1[nH]cnc1-c1cccc(Cl)c1` is 79.8 µM; for `NC(=O)c1scnc1-c1cccc(I)c1` it is > 312 µM; for `NC(=O)c1scnc1-c1ccccc1` it is 283 µM.
For the compound `NC(=O)c1sc(N)nc1-c1cccc(I)c1`, the midpoint of inhibition, the IC50, lay at 125 µM.
As for `NC(=O)c1sc(N)nc1-c1cccc(-c2ccccc2)c1`, the IC50 stood at 59.2 µM.
Same read-out and setting: the figure for `NC(=O)c1[nH]cnc1-c1cccc(-c2ccccc2)c1` is > 312 µM; for `N#CCC(=O)Cc1cccc(I)c1` it is 3.5 µM.
Take `N#CCC(=O)c1cccc(Cl)c1`: half-maximal inhibition (IC50) was put at 4.1 µM.
`CCOP(=O)(OCC)Oc1cccc(C(=O)CC#N)c1`: the IC50 turned out to be 64.3 µM.
The compound `NC(=O)c1scnc1-c1ccc(Cl)c(Br)c1` gave an IC50 of 87.5 µM.
Turning to `N#CCC(=O)c1cccc(C(=O)c2ccccc2)c1`, 9.8 µM corresponded to half-maximal inhibition (IC50).
The same measure, in the same setting: the figure for `NC(=O)CC(=O)c1cccc(C(=O)c2ccccc2)c1` is > 312 µM.
In the case of `NC(=O)CC(=O)c1cccc(I)c1`, the half-inhibitory concentration (IC50) worked out at 29.6 µM.
As to `N#CCC(=O)c1cccc(-c2ccccc2)c1`, half-maximal inhibition (IC50) was put at 33.4 µM. The IC50 values of the last two compounds are within 1.5-fold of each other.
The same measure, in the same setting: the figure for `NC(=O)c1scnc1-c1cccc(-c2ccccc2)c1` is > 312 µM.
`NC(=O)c1scnc1-c1cccc(C(=O)c2ccccc2)c1`: the IC50 is 16.3 µM.
Turning to `NC(=O)CC(=O)c1cccc(Cl)c1`, the half-maximal inhibitory concentration (IC50) was > 312 µM.
`NC(=O)c1[nH]cnc1-c1ccccc1`: inhibition was half-maximal at 300 µM (IC50).

Molecular target in a further data set: not listed separately
Kind of data set: Inhibition of drug-resistant reverse transcriptase […] mutant. The arrangement: species or system Human immunodeficiency virus 1.
Conditions: not given
`NC(=O)c1[nH]cnc1-c1ccc(Cl)c(Br)c1` registered an IC50 of 26.4 µM.
On the same count and under the same terms, the figure for `N#CCC(=O)Cc1cccc(I)c1` is 9.9 µM.

Molecular target in another data set: not listed separately
In words: Inhibition of RNase H activity of HIV1 reverse transcriptase. The arrangement: species or system Human immunodeficiency virus 1.
Conditions: not given
Put shortly: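 FRET assay: RT (6 nM) with fluorescein-RNA/DNA-dabcyl hybrid substrate, 1 mM DTT, ± inhibitor; fluorescence read after 30 min at 37 °C. Triplicates; IC50 interpolated from dose-response curves.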
Take `NC(=O)c1sc(N)nc1-c1cccc(Cl)c1`: the IC50 is > 312 µM.
On to `NC(=O)c1sc(N)nc1-c1cccc(C(=O)c2ccccc2)c1`, for which the IC50 was > 312 µM.
Same read-out and setting: the figure for `NC(=O)c1[nH]cnc1-c1ccc(Cl)c(Br)c1` is 41 µM; for `NC(=O)c1sc(N)nc1-c1ccccc1` it is > 312 µM; for `NC(=O)c1[nH]cnc1-c1cccc(Cl)c1` it is > 312 µM.
The same measure, in the same setting: the figure for `NC(=O)c1sc(N)nc1-c1cccc(-c2ccccc2)c1` is 249 µM; for `N#CCC(=O)Cc1cccc(I)c1` it is 20 µM; for `N#CCC(=O)c1cccc(Cl)c1` it is 28 µM.
Same read-out and setting: the figure for `CCOP(=O)(OCC)Oc1cccc(C(=O)CC#N)c1` is 112 µM; for `N#CCC(=O)c1cccc(C(=O)c2ccccc2)c1` it is 98 µM.
For the compound `NC(=O)CC(=O)c1cccc(I)c1`, the IC50 is > 312 µM.
`N#CCC(=O)c1cccc(-c2ccccc2)c1`: the IC50 stood at 84 µM.
On the same count and under the same terms, the figure for `NC(=O)c1scnc1-c1cccc(C(=O)c2ccccc2)c1` is 77 µM.

A further data set has as its target Human immunodeficiency virus type 1 reverse transcriptase (Human immunodeficiency virus 1) (UniProt Q72547). In words: Inhibition of reverse transcriptase binding to DNA assessed as formation of RT-DNA complex by gel mobility shift assay.
Conditions: not given
In outline: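 RT 1.5 pmol preincubated 10 min at 4 °C with compound at 250 and 625 µM final. Then 0.12 pmol 5'-32P-labeled 54-nt duplex DNA added, in 10 mM HEPES, 30 mM ammonium sulfate, 0.25 mM DTT, 0.1 mg/mL BSA, pH 8.0; 10 min 32 °C. Run on nondenaturing 6.5% polyacrylamide gel, TBE, 4 °C; autoradiography.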
`NC(=O)c1[nH]cnc1-c1ccc(Cl)c(Br)c1`: the result was inactive.
The same measure, in the same setting: the entry for `C[C@@H]1CC=C2[C@@H](CCC[C@@]2(C)CC[C@@]2(C)C3=CCCC(C)(C)[C@H]3CC[C@@H]2C)[C@]1(C)Cc1cc(OS(=O)(=O)O)ccc1OS(=O)(=O)O` is “Active”; for `N#CCC(=O)Cc1cccc(I)c1` it is “inactive”; for `Cc1ccnc2c1NC(=O)c1cccnc1N2C1CC1` it is “inactive”.

Molecular target in another data set: not listed separately
Kind of data set: Inhibition of drug-resistant reverse transcriptase L100I-K103 mutant. Set-up: species or system Human immunodeficiency virus 1.
Conditions: not given
In outline: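 p66/p66 homodimer HIV-1 RT double mutant (His-tagged, E. coli-expressed, Ni-NTA purified). DNA polymerase activity: [3H]dTTP incorporation into poly(rA)n·oligo(dT)12-18. DMSO serial dilutions of inhibitor plus 14 ng RT in Tris-HCl pH 7.5/KCl/MgCl2, 10 min on ice, then substrate added, 30 min at 37 °C, scintillation counting. IC50 from a four-parameter logistic fit, from at least two experiments.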
Take `NC(=O)c1[nH]cnc1-c1ccc(Cl)c(Br)c1`: the IC50 was found to be 19.8 µM.
Compound `N#CCC(=O)Cc1cccc(I)c1` gave an IC50 of 9.4 µM. Compared with the last compound, the IC50 is about 2.1-fold lower.

For another data set, the target named is T1, Human immunodeficiency virus type 1 reverse transcriptase. Kind of data set: Inhibition of HIV1 wild type p66/p51 reverse transcriptase.
Conditions: not given
Put shortly: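 BH-10-derived p66/p51 RT, C-terminal His6 on p66, expressed in bacteria, Ni-NTA then cation exchange purified. Substrate mix: 50 µg/mL poly(rA)·oligo(dT)12-18, 50 µM dTTP, [3H]dTTP; 30 min 37 °C.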
`NC(=O)c1[nH]cnc1-c1ccc(Cl)c(Br)c1`: the IC50 was 9.9 µM.
Still for that read-out and setting: the figure for `N#CCC(=O)Cc1cccc(I)c1` is 3.5 µM.

System in another data set: not listed separately
In words: Cytotoxicity against Jurkat cells by XTT assay. The note with it: human. Type of data set: cell-based. In outline:
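Jurkat cells; XTT read-out, absorbance 450 nm with 620 nm reference. CC50 = concentration reducing viability by 50% versus inhibitor-free control.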
On the technique in general: Formazan colour is commonly taken as a measure of viable cells.
One may read the CC50 as the concentration giving 50% cytotoxicity. A low value points to harm at low concentration. Turning to `NC(=O)c1sc(N)nc1-c1cccc(Cl)c1`, the 50% cytotoxic concentration (CC50) is > 312 µM.
Regarding `NC(=O)c1sc(N)nc1-c1cccc(C(=O)c2ccccc2)c1`, the CC50 was > 312 µM.
The same measure, in the same setting: the figure for `NC(=O)c1[nH]cnc1-c1ccc(Cl)c(Br)c1` is 213 µM.
Same read-out and setting: the figure for `NC(=O)c1sc(N)nc1-c1ccccc1` is > 312 µM; for `NC(=O)c1[nH]cnc1-c1cccc(Cl)c1` it is > 312 µM.
`NC(=O)c1sc(N)nc1-c1cccc(-c2ccccc2)c1` displayed a half-maximal cytotoxic concentration (CC50) of 244 µM.
`N#CCC(=O)Cc1cccc(I)c1` came in with a CC50 of 247 µM.
In the case of `N#CCC(=O)c1cccc(Cl)c1`, the CC50 was > 312 µM.
Turning to `CCOP(=O)(OCC)Oc1cccc(C(=O)CC#N)c1`, the 50% cytotoxic concentration (CC50) is > 312 µM.
The compound `N#CCC(=O)c1cccc(C(=O)c2ccccc2)c1` registered a CC50 of 251 µM.
For `NC(=O)CC(=O)c1cccc(I)c1`, the CC50 is > 312 µM.
Same read-out and setting: the figure for `N#CCC(=O)c1cccc(-c2ccccc2)c1` is 233 µM.
`NC(=O)c1scnc1-c1cccc(C(=O)c2ccccc2)c1`: the CC50 was > 312 µM.
